# Published values of several laboratories.
# Lines come from different studies, so protocols differ.
# Target: Carbonic anhydrase 2 (CA2, Homo sapiens, UniProt P00918)
# Observed: enzyme activity
# Mode: inhibitor
SMILES,test,Ki [nM]
Cc1cncc(CN2CCC(=C3c4ccc(Cl)cc4CCc4cccnc43)CC2)c1,absorbance,9180
NS(=O)(=O)c1nnc(NC(=O)CN2CC3CCC2CC3)s1,stopped-flow,43.7
Cc1cc(=O)oc2cc(OCCCCSC#N)ccc12,stopped-flow,> 100000
CC(C)[C@H](N)C(=O)OCCOCn1cnc2c(=O)[nH]c(N)nc21,absorbance,5740
CC1CCCC(C(=O)Nc2nnc(S(N)(=O)=O)s2)C1 (centres unmarked),stopped-flow,31.5
OC1CCN(c2ccc(/C=N/NC(=S)Nc3ccc(Cl)cc3)cc2)CC1,,401
N#CSCc1cc(=O)oc2cc(O)ccc12,stopped-flow,> 100000
Nc1ccc(S(=O)(=O)c2ccc(N)cc2)cc1,absorbance,9480
OC1CCN(c2ccc(/C=N/NC(=S)Nc3ccc(Br)cc3)cc2)CC1,,334
NS(=O)(=O)c1nnc(NC(=O)CN2CCC(F)CC2)s1,stopped-flow,14.1
O=c1[nH]c(=O)n([C@H]2C[C@H](O)[C@@H](CO)O2)cc1/C=C/Br,absorbance,7440
CC1CCC(CC(=O)Nc2nnc(S(N)(=O)=O)s2)CC1 (centres unmarked),stopped-flow,22.3
OC1CCN(c2ccc(/C=N/NC(=S)NCc3ccccc3)cc2)CC1,,561
OC(Cn1cncn1)(Cn1cncn1)c1ccc(F)cc1F,absorbance,7910
OC1CCN(c2ccc(/C=N/NC(=S)Nc3ccc(F)cc3)cc2)CC1,,283
NS(=O)(=O)c1nnc(NC(=O)C2CCC3(CCC3)CC2)s1,stopped-flow,21.7
CC(C)CNC(=S)N/N=C/c1ccc(N2CCC(O)CC2)cc1,,716
NS(=O)(=O)c1nnc(NC(=O)C2CCC3(CCCCC3)CC2)s1,stopped-flow,32.6
CCOC(=O)N1CCC(=C2c3ccc(Cl)cc3CCc3cccnc32)CC1,absorbance,8270
COc1ccc(NC(=S)N/N=C/c2ccc(N3CCC(O)CC3)cc2)cc1,,603
